Laboratory results from ChEMBL document CHEMBL6127097, “Structure-Guided Discovery of cis-Hexahydro-pyrido-oxazinones as Reversible, Drug-like Monoacylglycerol Lipase Inhibitors” (J Med Chem, 2024).
One block for each molecule: values may come before it. Active and inactive are the calls of the source.

Key:
[1] = Cmax in Wistar rat at 5 mg/kg, po measured upto 24 hrs by LC-MS/MS analysis; format: ADME, organism-based; conditions: in vivo
Procedure, shortened: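 Male Wistar rats (N = 3 per group) received a single dose. The i.v. dose was 1 mg/kg in NMP/0.9% NaCl 30:70. The p.o. dose was 5 mg/kg in NMP/HPMC/diisooctyl sulfosuccinate 10:90. Blood was taken into K2EDTA from 0.083 (i.v.) or 0.25 h to 24 h. Plasma was assayed by LC-MS/MS and analysed non-compartmentally.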

[2] = Inhibition of Cynomolgus monkey MAGL using native substrate by Rapidfire MS assay
Monoglyceride lipase [3] = target: T1, Monoglyceride lipase (Homo sapiens, UniProt Q99685); assay: Binding affinity to human MAGL assessed as equilibrium dissociation constant by SPR analysis
T1 sequence (Q99685 whole entry): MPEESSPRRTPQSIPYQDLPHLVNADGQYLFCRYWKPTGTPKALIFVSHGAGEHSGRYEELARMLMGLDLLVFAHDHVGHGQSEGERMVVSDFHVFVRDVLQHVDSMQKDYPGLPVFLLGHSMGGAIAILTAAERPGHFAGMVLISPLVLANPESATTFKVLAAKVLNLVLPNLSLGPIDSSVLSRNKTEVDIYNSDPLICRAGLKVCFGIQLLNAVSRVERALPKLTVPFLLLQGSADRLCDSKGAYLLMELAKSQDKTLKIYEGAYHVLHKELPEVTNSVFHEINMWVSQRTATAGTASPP
Procedure, shortened: (§1)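 Human or rat MAGL was immobilized by amine coupling without ethanolamine quenching. Runs were done at 18 °C in 10 mM HEPES, 150 mM NaCl, 0.05% P20, 50 µM EDTA, pH 7.4, with 1% DMSO. Single-cycle kinetics used five concentrations, top 1 µM in 2-fold steps, at 30 µL/min, giving kon, koff and Kd.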

CYP2D6 = CYP2D6 (Homo sapiens, UniProt P10635); assay: Inhibition of CYP2D6 (unknown origin) at 10 uM relative to control; format: ADME
Chain of CYP2D6 (P10635 whole entry): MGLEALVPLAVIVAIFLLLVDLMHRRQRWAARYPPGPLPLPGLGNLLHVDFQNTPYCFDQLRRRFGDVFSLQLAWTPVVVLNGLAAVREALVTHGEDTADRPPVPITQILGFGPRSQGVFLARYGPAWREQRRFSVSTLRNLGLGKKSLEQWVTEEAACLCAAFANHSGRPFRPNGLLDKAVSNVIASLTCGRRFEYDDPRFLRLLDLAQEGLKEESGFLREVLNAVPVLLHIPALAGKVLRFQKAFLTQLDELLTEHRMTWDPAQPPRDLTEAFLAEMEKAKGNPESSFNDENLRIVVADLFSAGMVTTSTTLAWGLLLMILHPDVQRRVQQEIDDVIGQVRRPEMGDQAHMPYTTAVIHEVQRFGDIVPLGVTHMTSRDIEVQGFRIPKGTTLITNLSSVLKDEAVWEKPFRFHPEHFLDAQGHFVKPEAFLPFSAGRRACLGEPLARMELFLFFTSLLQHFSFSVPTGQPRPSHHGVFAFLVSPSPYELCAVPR

[4] = Clearance in mouse hepatocytes assessed per 10 million cells; format: ADME, cell-based, Hepatocyte; conditions: read-out: CLH
[5] = Clearance in rat microsomes; format: ADME, Microsome
Monoglyceride lipase [6] = target: T2, Monoglyceride lipase (Mus musculus, UniProt O35678); assay: Inhibition of mouse MAGL using native substrate by Rapidfire MS assay
T2 sequence (O35678 whole entry): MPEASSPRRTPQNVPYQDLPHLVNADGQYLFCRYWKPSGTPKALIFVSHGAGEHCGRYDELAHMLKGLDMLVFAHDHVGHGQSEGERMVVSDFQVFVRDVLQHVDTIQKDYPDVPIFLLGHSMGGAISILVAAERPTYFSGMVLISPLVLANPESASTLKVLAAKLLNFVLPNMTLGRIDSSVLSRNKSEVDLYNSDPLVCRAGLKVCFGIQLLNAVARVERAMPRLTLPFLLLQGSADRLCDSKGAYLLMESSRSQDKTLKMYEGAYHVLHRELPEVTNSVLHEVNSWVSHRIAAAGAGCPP

[7] = Free fraction in human plasma incubated for 5 hrs by equilibrium dialysis based LC-MS/MS analysis; format: ADME, cell-free
Procedure, shortened: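 Equilibrium dialysis across a 12–14 kDa cutoff membrane in a Teflon 96-well device. Pooled frozen plasma is adjusted to pH 7.4 and spiked at 1000 nM initial total, against Soerensen buffer pH 7.4. Incubation is 5 h at 37 °C, 5% CO2, with diazepam control in each well. %fu = 100 × buffer/matrix concentration after dialysis; recovery accepted at 80–120%.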

[8] = Chemical stability at pH 1 incubated for 2 hrs; format: physicochemical; conditions: buffer, pH 1, 2 h
Procedure, shortened: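 Compound was held in aqueous buffer at the stated pH for 2 h at 37 °C.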

[9] = Average drug concentration in mouse plasma at 30 mg/kg, ip measured after 24 hrs; format: ADME, organism-based; conditions: in vivo
Procedure, shortened: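 In a time course, mice were injected i.p. with 30 mg/kg in NaCl/DMSO/Tween 80 (80/10/10). Average plasma levels were determined at the stated time points over 24 h.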

[10] = Drug concentration in mouse CSF at 30 mg/kg, ip measured after 2 hrs; format: ADME, organism-based, Cerebrospinal fluid; conditions: read-out: Ct
[11] = Volume of distribution at steady state in Wistar rat at 1 mg/kg, iv measured upto 24 hrs by LC-MS/MS analysis; format: ADME, organism-based; conditions: in vivo, read-out: Vdss
Procedure, shortened: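 Male Wistar rats (N = 3) received a single 1 mg/kg i.v. dose as a solution in NMP/0.9% NaCl (30:70, 2 mL/kg). Blood was drawn at 0.083, 0.25, 0.5, 1, 2, 4, 7 and 24 h onto K2EDTA, and plasma was separated by centrifugation at 3000g for 15 min at 4 °C. Concentrations were measured by LC-MS/MS, and Vss was derived by noncompartmental analysis.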

[12] = Drug concentration in mouse CSF at 30 mg/kg, ip measured after 4 hrs; format: ADME, organism-based, Cerebrospinal fluid; conditions: read-out: Ct
[13] = target: Voltage-gated inwardly rectifying potassium channel KCNH2 (Homo sapiens, UniProt Q12809); assay: Inhibition of human ERG expressed in CHO cells by automated patch clamp method; format: toxicity, cell-based
Chain of Voltage-gated inwardly rectifying potassium channel KCNH2 (Q12809 whole entry): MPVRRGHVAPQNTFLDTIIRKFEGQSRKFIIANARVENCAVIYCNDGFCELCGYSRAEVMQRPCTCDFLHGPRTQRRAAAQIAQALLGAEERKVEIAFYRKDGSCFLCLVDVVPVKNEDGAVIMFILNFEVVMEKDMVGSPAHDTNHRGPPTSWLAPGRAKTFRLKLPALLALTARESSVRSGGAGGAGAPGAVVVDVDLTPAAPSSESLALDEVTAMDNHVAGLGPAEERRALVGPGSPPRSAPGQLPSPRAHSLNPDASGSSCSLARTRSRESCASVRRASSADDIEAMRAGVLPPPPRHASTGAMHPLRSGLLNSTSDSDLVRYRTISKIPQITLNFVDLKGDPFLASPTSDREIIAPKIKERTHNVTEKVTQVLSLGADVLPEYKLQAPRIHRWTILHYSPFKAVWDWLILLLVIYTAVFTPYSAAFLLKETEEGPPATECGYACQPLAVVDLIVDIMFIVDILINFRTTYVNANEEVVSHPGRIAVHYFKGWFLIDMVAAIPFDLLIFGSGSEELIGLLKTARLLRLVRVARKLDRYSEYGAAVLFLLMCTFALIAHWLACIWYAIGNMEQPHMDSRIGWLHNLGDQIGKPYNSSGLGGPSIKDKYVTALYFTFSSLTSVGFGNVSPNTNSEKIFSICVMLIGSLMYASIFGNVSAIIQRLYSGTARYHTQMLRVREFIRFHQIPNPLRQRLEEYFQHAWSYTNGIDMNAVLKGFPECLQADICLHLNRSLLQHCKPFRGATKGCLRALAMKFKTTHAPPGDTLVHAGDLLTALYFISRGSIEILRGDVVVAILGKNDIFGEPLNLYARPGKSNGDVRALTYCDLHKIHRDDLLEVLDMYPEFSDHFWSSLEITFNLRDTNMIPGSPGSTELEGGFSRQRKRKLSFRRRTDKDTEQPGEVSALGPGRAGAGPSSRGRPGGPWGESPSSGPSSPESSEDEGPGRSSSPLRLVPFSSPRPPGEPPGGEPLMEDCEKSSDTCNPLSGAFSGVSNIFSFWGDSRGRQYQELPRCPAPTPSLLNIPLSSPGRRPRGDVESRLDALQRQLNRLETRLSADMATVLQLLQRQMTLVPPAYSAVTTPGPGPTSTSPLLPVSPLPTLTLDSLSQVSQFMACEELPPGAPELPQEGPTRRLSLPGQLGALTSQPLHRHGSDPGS

[14] = target: T3, Monoglyceride lipase (Homo sapiens) (UniProt Q99685); assay: Binding affinity to human MAGL assessed as dissociation rate constant by SPR analysis; procedure, shortened: as §1
T3 sequence (whole entry): T1 sequence (Q99685 whole entry)

Mus musculus [15] = assay: Upregulation of brain 2-AG level in mouse at 30 mg/kg, ip measured after 8 to 24 hrs; format: functional, organism-based; conditions: time 8-24 hrs
Procedure, shortened: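 Male-unspecified mice received a single i.p. dose of 30 mg/kg. The vehicle was NaCl/DMSO/TW80 (80/10/10): the drug was dissolved in equal parts DMSO and TW80, then diluted with 8 parts normal saline. Brain 2-AG levels were followed over 24 h after dosing and measured by LC/MS in brain extracts.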

[16] = target: T4, Monoglyceride lipase (Mus musculus) (UniProt O35678); assay: In vivo receptor occupancy at MAGL receptor in mouse at 30 mg/kg, ip measured after 2 hrs; format: functional, organism-based
T4 sequence (whole entry): T2 sequence (O35678 whole entry)
Procedure, shortened: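 Mice dosed 30 mg/kg i.p. in NaCl/DMSO/TW80 (80/10/10). Brain proteome was prepared at set time points over 24 h and MAGL occupancy read by activity-based protein profiling.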

[17] = target: T4, Monoglyceride lipase (Mus musculus); assay: In vivo receptor occupancy at MAGL receptor in mouse at 10 mg/kg, ip measured after 4 hrs; format: functional, organism-based
Mus musculus [18] = assay: Antiinflammatory activity in LPS-induced CD-1 mouse neuroinflammation model assessed as decrease in peripheral tissue IL-1beta mRNA expression at 30 mg/kg, ip measured after 6 hrs by qRT-PCR analysis; format: functional, organism-based
Procedure, shortened: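 CD-1 mice were dosed with NaCl + vehicle, LPS (5 mg/kg) + vehicle, or LPS + inhibitor at 30 mg/kg i.p. (vehicle NaCl/DMSO/Tween 80, 80/10/10). They were sacrificed 6 h post-compound. LCN2 and IL1b mRNA in peripheral tissue were measured by droplet digital qRT-PCR.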

Homo sapiens = organism: Homo sapiens; assay: Inhibition of serotonin transporter (unknown origin) at 10 uM relative to control
Procedure, shortened: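 Cerep panel of 50 off-targets, percent inhibition at 10 µM.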

[19] = target: Fatty acid amide hydrolase (Mus musculus) (UniProt O08914); assay: Inhibition of FAAH in mouse brain lysates at 10 uM by ABPP assay
Chain of Fatty acid amide hydrolase (Mus musculus) (O08914 whole entry, looked up): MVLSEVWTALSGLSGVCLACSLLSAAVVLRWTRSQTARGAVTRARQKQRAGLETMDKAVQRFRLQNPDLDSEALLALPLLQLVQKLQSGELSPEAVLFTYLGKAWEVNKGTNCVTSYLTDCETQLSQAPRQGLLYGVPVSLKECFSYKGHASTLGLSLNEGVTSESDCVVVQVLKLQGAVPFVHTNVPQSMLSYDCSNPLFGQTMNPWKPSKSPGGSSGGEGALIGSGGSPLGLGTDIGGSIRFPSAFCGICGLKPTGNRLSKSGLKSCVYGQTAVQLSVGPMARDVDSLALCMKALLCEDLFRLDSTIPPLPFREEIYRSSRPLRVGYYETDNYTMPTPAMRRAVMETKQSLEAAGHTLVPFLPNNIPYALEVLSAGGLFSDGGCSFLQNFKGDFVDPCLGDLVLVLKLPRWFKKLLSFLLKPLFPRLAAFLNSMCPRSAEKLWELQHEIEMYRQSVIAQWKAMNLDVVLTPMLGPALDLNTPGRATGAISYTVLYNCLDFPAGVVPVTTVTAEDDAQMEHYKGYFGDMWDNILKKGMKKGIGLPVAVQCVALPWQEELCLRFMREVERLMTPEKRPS

- Cmax [1]: 1290 ng/mL
- IC50 [2]: 16 nM
- Kd (Monoglyceride lipase [3]): 45 nM
- inhibition at 10 µM (CYP2D6): -12%
- hepatocyte CLint [4]: 8.9 µL/min/1e6 cells
- microsomal CLint [5]: 11 µL/min/mg
- IC50 (Monoglyceride lipase [6]): 91 nM
- fraction unbound at 5 h [7]: 0.043
- Stability [8]: Stable
- Cave [9]: 100 nM
- concentration at 2 h [10]: 689 nM
- Vd [11]: 1.3 L/kg
- concentration at 4 h [12]: 455 nM
Structure (SMILES): O=C1CO[C@H]2CCN(C(=O)N3CCC(Cc4ccc(C(F)(F)F)cc4)CC3)C[C@H]2N1 [listing 1 of 2 here]
- IC50 [13]: 7700 nM

- K [14]: 7.5 10^-3/s
- Activity [16]: 96%
- Activity [17]: 79%
- inhibition (Homo sapiens): 57%
- inhibition [19]: inactive
Structure (SMILES): O=C1CO[C@H]2CCN(C(=O)N3CCC(Cc4ccc(C(F)(F)F)cc4)CC3)C[C@H]2N1 [listing 2 of 2 here]
- Activity (Mus musculus [15]): inactive
- Activity (Mus musculus [18]): inactive
